ChEMBL document CHEMBL4196128 (ACS Med Chem Lett, 2018)

Experiments:
[1] = Half life in Beagle dog at 3 mg/kg, iv; assay type: ADME, organism-based, Canis lupus familiaris; conditions: in vivo
Outline: (§1)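 The compound was given intravenously as an aqueous solution in 20% hydroxypropyl-β-cyclodextrin. Animals were male CD1 mice (10 mg/kg, n = 30), Sprague–Dawley rats (3 mg/kg, n = 3), beagle dogs (3 mg/kg, n = 3) and cynomolgus monkeys (1 mg/kg, n = 3). Plasma concentration–time data gave mean AUC(0–∞), half-life, mean residence time, clearance and Vd,ss.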

[2] = Half life in monkey at 1 mg/kg, iv; conditions: cynomolgus monkey, in vivo
Cytochrome P450 2C19 = Cytochrome P450 2C19 (Homo sapiens, UniProt P33261); test: Inhibition of CYP2C19 (unknown origin) preincubated followed by substrate addition; assay type: ADME
[3] = Protein binding in dog plasma at 10 uM; assay type: ADME, cell-free, Canis lupus familiaris; conditions: read-out: PPB
[4] = target: T1, Mitogen-activated protein kinase; ERK1/ERK2 (Homo sapiens) (UniProt P27361+P28482); test: Inhibition of ERK1/2 phosphorylation in human A2058 cells at 30 nM after 24 hrs by Western blot analysis relative to control; assay type: cell-based
Outline: (§2)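 A2058 melanoma cells were treated across a compound dose range. pERK1/2 and pRSK levels were detected by Western blot analysis.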

[5] = Tmax in Beagle dog at 30 mg/kg, po; assay type: ADME, organism-based, Canis lupus familiaris; conditions: in vivo
Outline: (§3)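 Oral dosing in male CD1 mice (30 mg/kg, n = 27), Sprague–Dawley rats (10 mg/kg, n = 3), beagle dogs (30 mg/kg, n = 3) and cynomolgus monkeys (10 mg/kg, n = 3). Mean Tmax was read from plasma concentration–time data. Bioavailability was derived from oral AUC(0–∞) compared with intravenous AUC.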

[6] = Volume of distribution at steady state in monkey at 1 mg/kg, iv; conditions: cynomolgus monkey, in vivo, read-out: Vdss
Cytochrome P450 2C9 [7] = target: T2, Cytochrome P450 2C9 (Homo sapiens, UniProt P11712); test: Inhibition of CYP2C9 (unknown origin) preincubated followed by substrate addition; assay type: ADME
[8] = Clearance in Sprague-Dawley rat at 3 mg/kg, iv; assay type: ADME, organism-based; conditions: in vivo; outline: as §1
A2058 = test: Antiproliferative activity against human A2058 cells harboring BRAF V600E/D mutant measured after 4 days; assay type: functional, cell-based; conditions: A2058, 96 h
[9] = Protein binding in mouse plasma at 10 uM; assay type: ADME, cell-free; conditions: read-out: PPB
COLO 205 = test: Antiproliferative activity against human COLO205 cells harboring BRAF V600E/D mutant measured after 4 days; assay type: functional, cell-based; conditions: COLO 205, 96 h
[10] = Protein binding in human plasma at 10 uM; assay type: ADME, cell-free; conditions: read-out: PPB
[11] = Half life in Sprague-Dawley rat at 3 mg/kg, iv; assay type: ADME, organism-based; conditions: in vivo; outline: as §1
hERG (KCNH2) [12] = target: T3, hERG (KCNH2) (Homo sapiens, UniProt Q12809); test: Inhibition of human ERG at 1 uM by IonWork assay relative to control
[13] = Tmax in Sprague-Dawley rat at 10 mg/kg, po; assay type: ADME, organism-based; conditions: in vivo; outline: as §3
[14] = Volume of distribution at steady state in Beagle dog at 3 mg/kg, iv; assay type: ADME, organism-based, Canis lupus familiaris; conditions: in vivo, read-out: Vdss
Outline: (§4)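 Intravenous dosing in male CD1 mice (10 mg/kg, n = 30), Sprague–Dawley rats (3 mg/kg, n = 3), beagle dogs (3 mg/kg, n = 3) and cynomolgus monkeys (1 mg/kg, n = 3). Vehicle was aqueous 20% hydroxypropyl-β-cyclodextrin. Mean residence time and steady-state volume of distribution were taken from plasma concentration–time profiles as mean parameters.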

Cytochrome P450 2D6 = Cytochrome P450 2D6 (Homo sapiens, UniProt P10635); test: Inhibition of CYP2D6 (unknown origin) preincubated followed by substrate addition; assay type: ADME
Cytochrome P450 1A2 = target: T4, Cytochrome P450 1A2 (Homo sapiens, UniProt P05177); test: Inhibition of CYP1A2 (unknown origin) preincubated followed by substrate addition; assay type: ADME
T4 sequence (P05177 whole entry): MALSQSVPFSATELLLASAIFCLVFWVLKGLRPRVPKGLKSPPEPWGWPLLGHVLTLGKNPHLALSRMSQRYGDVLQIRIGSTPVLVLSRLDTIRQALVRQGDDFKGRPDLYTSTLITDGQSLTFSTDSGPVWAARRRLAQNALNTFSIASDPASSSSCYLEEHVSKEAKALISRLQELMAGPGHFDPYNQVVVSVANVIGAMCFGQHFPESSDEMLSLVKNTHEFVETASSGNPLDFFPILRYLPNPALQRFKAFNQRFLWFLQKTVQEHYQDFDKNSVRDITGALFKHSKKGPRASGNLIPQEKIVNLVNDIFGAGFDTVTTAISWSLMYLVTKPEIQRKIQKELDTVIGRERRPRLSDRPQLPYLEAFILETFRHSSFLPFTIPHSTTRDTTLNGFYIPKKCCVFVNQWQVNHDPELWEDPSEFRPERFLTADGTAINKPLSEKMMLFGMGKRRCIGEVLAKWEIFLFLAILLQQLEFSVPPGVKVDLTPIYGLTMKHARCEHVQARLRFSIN

[15] = Mean residence time in monkey at 1 mg/kg, iv; conditions: cynomolgus monkey, in vivo
hERG (KCNH2) [16] = target: T3, hERG (KCNH2); test: Inhibition of human ERG at 5 mg/ml by binding assay relative to control; design: dose or concentration left out as unconfirmed
Cavia porcellus = test: Cardiotoxicity in telemetered guinea pig assessed as changes in PR interval at 30 to 100 mg/kg; assay type: toxicity, organism-based; conditions: in vivo
Outline: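 Telemetered guinea pigs were exposed at 30 and 100 mg/kg. Electrocardiographic PR, QRS and QT/QTc intervals were monitored for changes related to the test article, and exposure was referenced to total Cmax.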

[17] = target: Mitogen-activated protein kinase 1 (Homo sapiens, UniProt P28482); test: Inhibition of ERK2 (unknown origin) using peptide substrate measured after 45 mins by IMAP assay
[18] = Mean residence time in Sprague-Dawley rat at 3 mg/kg, iv; assay type: ADME, organism-based; conditions: in vivo; outline: as §4
[19] = target: T1, Mitogen-activated protein kinase; ERK1/ERK2 (Homo sapiens); test: Inhibition of ERK1/2 phosphorylation in human A2058 cells after 24 hrs by Western blot analysis; assay type: cell-based; outline: as §2
[20] = Oral bioavailability in Sprague-Dawley rat at 10 mg/kg; assay type: ADME, organism-based; conditions: in vivo; outline: as §3
Cytochrome P450 2C9 [21] = target: T2, Cytochrome P450 2C9; test: Inhibition of CYP2C9 (unknown origin) co-incubated with substrate; assay type: ADME
[22] = Mean residence time in Beagle dog at 3 mg/kg, iv; assay type: ADME, organism-based, Canis lupus familiaris; conditions: in vivo; outline: as §4
[23] = Apparent permeability across apical to basolateral side in human Caco2 cells; assay type: ADME, cell-based; conditions: Caco-2, read-out: permeability
[24] = Protein binding in Sprague-Dawley rat plasma at 10 uM; assay type: ADME, cell-free; conditions: read-out: PPB
[25] = target: Mitogen-activated protein kinase 3 (Homo sapiens, UniProt P27361); test: Inhibition of ERK1 (unknown origin) using peptide substrate measured after 45 mins by IMAP assay
[26] = Apparent permeability across basolateral to apical side in human Caco2 cells; assay type: ADME, cell-based; conditions: Caco-2, read-out: permeability
Cytochrome P450 3A4 = Cytochrome P450 3A4 (Homo sapiens, UniProt P08684); test: Inhibition of CYP3A4 (unknown origin) preincubated followed by substrate addition; assay type: ADME
Chain of Cytochrome P450 3A4 (P08684 whole entry): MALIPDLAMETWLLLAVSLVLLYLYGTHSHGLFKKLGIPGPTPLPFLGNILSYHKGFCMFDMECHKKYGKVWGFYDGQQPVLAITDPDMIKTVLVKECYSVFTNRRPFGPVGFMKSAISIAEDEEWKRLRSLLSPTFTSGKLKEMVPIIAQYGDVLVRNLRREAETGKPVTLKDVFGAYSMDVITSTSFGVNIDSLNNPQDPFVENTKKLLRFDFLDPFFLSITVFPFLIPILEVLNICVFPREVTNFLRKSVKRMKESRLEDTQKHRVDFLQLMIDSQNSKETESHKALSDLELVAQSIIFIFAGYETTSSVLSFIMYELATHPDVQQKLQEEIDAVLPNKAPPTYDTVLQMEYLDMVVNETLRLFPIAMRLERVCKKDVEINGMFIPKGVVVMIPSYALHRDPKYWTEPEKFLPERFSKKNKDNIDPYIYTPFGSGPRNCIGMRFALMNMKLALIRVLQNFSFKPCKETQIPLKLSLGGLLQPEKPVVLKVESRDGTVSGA

T3 sequence (Q12809 whole entry): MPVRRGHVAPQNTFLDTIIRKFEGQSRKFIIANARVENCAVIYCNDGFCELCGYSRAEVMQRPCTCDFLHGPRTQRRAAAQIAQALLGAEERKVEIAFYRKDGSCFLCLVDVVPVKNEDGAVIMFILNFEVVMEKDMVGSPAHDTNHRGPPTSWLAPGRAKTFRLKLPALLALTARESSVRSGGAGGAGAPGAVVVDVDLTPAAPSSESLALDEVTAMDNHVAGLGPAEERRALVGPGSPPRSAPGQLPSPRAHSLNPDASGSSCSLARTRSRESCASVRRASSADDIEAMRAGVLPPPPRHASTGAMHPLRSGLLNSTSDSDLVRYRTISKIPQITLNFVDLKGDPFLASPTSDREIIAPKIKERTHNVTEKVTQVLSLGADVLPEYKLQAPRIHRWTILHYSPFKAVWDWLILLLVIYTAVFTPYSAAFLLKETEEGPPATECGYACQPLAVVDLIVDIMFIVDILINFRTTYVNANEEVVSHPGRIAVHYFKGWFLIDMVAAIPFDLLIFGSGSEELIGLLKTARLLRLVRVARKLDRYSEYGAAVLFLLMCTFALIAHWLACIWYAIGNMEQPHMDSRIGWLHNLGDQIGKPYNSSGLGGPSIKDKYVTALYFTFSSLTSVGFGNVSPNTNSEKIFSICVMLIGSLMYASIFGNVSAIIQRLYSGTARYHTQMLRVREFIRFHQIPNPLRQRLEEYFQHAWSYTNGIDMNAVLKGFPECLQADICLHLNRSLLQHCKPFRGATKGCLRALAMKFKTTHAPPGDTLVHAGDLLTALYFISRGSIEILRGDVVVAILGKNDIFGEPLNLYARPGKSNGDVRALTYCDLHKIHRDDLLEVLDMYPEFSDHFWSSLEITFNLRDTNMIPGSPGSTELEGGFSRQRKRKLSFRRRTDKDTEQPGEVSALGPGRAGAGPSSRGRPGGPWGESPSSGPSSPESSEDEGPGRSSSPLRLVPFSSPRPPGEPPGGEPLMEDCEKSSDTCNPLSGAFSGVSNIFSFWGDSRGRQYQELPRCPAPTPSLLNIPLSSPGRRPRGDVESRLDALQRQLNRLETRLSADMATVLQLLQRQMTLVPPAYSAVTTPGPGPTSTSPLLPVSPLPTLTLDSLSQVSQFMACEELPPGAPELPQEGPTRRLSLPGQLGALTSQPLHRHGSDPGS
T2 sequence (P11712 whole entry): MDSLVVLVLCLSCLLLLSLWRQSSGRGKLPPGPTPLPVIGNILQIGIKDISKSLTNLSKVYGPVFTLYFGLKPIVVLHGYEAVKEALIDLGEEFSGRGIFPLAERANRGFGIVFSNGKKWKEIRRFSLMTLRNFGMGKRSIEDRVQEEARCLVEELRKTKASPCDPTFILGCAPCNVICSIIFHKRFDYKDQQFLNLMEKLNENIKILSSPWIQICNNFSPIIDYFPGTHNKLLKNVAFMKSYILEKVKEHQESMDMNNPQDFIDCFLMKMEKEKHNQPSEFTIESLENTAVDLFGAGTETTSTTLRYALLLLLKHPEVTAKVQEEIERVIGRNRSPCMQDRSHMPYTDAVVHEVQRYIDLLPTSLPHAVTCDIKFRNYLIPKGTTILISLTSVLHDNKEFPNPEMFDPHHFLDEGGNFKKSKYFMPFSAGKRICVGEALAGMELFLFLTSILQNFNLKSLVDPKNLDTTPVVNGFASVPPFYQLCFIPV
T1 sequence (P27361 whole entry, looked up): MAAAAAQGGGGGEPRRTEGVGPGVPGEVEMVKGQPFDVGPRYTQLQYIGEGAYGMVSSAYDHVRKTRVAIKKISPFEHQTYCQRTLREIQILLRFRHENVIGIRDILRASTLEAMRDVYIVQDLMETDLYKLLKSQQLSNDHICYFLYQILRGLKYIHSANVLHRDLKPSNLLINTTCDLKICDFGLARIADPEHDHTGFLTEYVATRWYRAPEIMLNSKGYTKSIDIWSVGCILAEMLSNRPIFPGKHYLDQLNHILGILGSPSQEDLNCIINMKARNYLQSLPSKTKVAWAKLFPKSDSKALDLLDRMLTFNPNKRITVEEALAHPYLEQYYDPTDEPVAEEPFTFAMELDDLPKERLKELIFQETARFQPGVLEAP
T1 sequence (P28482 whole entry, looked up): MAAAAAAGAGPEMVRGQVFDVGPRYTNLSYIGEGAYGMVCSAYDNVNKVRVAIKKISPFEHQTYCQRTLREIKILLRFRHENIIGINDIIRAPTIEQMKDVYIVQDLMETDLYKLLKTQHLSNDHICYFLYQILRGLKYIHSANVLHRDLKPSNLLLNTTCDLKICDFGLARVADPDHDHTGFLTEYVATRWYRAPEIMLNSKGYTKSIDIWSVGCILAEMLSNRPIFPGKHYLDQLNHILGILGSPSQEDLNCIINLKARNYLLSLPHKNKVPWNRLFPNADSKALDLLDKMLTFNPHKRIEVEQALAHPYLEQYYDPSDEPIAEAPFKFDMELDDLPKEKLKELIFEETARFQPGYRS
Chain of Cytochrome P450 2D6 (P10635 whole entry): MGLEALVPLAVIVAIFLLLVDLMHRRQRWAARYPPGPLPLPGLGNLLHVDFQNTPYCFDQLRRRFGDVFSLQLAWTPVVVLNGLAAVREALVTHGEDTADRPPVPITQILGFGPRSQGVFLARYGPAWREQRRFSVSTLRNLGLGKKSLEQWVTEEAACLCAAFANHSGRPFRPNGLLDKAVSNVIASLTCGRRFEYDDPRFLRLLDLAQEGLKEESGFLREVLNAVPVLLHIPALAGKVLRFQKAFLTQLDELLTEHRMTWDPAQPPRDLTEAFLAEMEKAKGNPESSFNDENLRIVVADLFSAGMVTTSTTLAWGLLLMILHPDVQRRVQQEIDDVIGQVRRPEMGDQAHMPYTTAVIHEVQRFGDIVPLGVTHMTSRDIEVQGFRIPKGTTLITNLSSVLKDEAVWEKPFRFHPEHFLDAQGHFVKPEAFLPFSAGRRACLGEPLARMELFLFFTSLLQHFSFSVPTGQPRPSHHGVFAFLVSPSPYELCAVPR
Chain of Mitogen-activated protein kinase 1 (P28482 whole entry): as the sequence (P28482 whole entry, looked up) above
Chain of Cytochrome P450 2C19 (P33261 whole entry): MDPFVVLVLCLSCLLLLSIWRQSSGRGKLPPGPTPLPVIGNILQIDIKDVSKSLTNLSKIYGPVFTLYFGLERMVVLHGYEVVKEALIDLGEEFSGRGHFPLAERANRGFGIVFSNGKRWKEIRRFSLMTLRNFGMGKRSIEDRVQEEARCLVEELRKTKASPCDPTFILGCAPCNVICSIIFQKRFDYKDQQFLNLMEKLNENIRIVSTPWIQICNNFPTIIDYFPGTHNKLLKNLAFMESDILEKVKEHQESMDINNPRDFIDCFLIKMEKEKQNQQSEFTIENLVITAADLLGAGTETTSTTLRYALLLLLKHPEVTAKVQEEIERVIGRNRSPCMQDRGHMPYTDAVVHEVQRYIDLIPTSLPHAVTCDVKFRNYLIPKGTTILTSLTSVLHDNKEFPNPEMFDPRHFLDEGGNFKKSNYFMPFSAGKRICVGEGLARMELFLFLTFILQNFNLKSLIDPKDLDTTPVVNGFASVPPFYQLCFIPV
Chain of Mitogen-activated protein kinase 3 (P27361 whole entry): as the sequence (P27361 whole entry, looked up) above

half-life [1]: 2.8 h | half-life [2]: 1.3 h | inhibition (INH) (Cytochrome P450 2C19): Not Active | fraction unbound at 10 µM [3]: < 0.01 | inhibition [4]: 100% | Tmax [5]: 4 h | Vd [6]: 2 L/kg | IC50 (Cytochrome P450 2C9 [7]): > 5 µM | clearance [8]: 1 mL/min/kg | fraction unbound at 10 µM [9]: < 0.01 | IC50 (COLO 205): 0.023 µM | fraction unbound at 10 µM [10]: < 0.01 | half-life [11]: 1.6 h | Tmax [13]: 1.7 h | Vd [14]: 0.9 L/kg | inhibition (INH) (Cytochrome P450 2D6): Not Active | inhibition (INH) (Cytochrome P450 1A2): Not Active | MRT [15]: 1.9 h | IC50 [17]: 0.007 µM | MRT [18]: 2.3 h | inhibition [19]: Dose-dependent effect | bioavailability [20]: 50% | IC50 (Cytochrome P450 2C9 [21]): > 5 µM | MRT [22]: 4 h | Papp A→B [23]: 13.4 ×10⁻⁶ cm/s | fraction unbound at 10 µM [24]: < 0.01 | IC50 [25]: 0.02 µM | Papp B→A [26]: 40 ×10⁻⁶ cm/s | IC50 (Cytochrome P450 3A4): 1.7 µM
SMILES: CS[C@@]1(C(=O)Nc2ccc3[nH]nc(-c4ccc(OC(C)C)nc4)c3c2)CCN(CC(=O)N2CC=C(c3ccc(-c4ncn(C)n4)cc3)CC2)C1 [MK-8353]
IC50 (A2058): 0.371 µM | inhibition at 1 µM (hERG (KCNH2) [12]): -1.7% | inhibition (hERG (KCNH2) [16]): 6% | Activity (Cavia porcellus): Non-Toxic
